The values that follow come from ChEMBL document CHEMBL2331234, “Novel analgesic/anti-inflammatory agents: 1,5-diarylpyrrole nitrooxyalkyl ethers and related compounds as cyclooxygenase-2 inhibiting nitric oxide donors” (J Med Chem, 2013).

Structures are written as SMILES. Some results are limits rather than exact numbers.

Assay [1] relates to Rattus norvegicus. Nature of the assay: Antiinflammatory activity in Sprague-Dawley/Wistar rat assessed as decrease in carrageenan-induced hyperalgesia at 20 mg/kg, po administered 4 hrs after carrageenan-challenge measured after 120 mins (reference value: 31.4 +/- 3.7 g). The assay is classed as functional.
Assay [2] concerns Rattus norvegicus. Put plainly: Antiinflammatory activity in Sprague-Dawley/Wistar rat assessed as decrease in carrageenan-induced hyperalgesia at 20 mg/kg, po administered 4 hrs after carrageenan-challenge measured after 60 mins (reference value: 33.9 +/- 3.7 g). The assay is classed as functional.
For the next assay, the system named is Mus musculus. Put plainly: Antinociceptive activity in po dosed Swiss albino mouse assessed as reduction in number of acetic acid-induced writhing counted 5 mins after acetic acid challenge counted for 10 mins. The assay is classed as functional. The following applies: read-out: MED. The method in brief:
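Male Swiss albino mice (23-25 g) dosed orally, then given 0.6% acetic acid (10 mL/kg) ip. Stretching movements counted for 10 min, starting 5 min after the acetic acid. Control group received CMC. At least 7 mice/group; mean ± SEM, ANOVA with Fisher's PLSD.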

Another assay deals with Aorta. Nature of the assay: Vasorelaxant activity in Wistar rat endothelium-removed thoracic aortic rings assessed as reduction of KCl-induced vasoconstriction treated after KCl-challenge. The assay is classed as functional, tissue-based. The method in brief: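 Thoracic aortic rings from male Wistar rats (250-350 g), endothelium removed by rubbing; removal confirmed as <10% relaxation to ACh 10 µM in KCl 30 mM-contracted rings. Rings contracted with KCl 30 mM; at plateau, 3-fold increasing compound concentrations (1 nM-10 µM) added. Isometric tension recorded. Emax given as % of KCl tone; pIC50 as -log molar concentration halving that tone. 6-10 experiments; also run with ODQ 1 µM.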

The target of assay [3] is T1, Prostaglandin G/H synthase 1 (Mus musculus, UniProt P22437).
T1 sequence (P22437 whole entry): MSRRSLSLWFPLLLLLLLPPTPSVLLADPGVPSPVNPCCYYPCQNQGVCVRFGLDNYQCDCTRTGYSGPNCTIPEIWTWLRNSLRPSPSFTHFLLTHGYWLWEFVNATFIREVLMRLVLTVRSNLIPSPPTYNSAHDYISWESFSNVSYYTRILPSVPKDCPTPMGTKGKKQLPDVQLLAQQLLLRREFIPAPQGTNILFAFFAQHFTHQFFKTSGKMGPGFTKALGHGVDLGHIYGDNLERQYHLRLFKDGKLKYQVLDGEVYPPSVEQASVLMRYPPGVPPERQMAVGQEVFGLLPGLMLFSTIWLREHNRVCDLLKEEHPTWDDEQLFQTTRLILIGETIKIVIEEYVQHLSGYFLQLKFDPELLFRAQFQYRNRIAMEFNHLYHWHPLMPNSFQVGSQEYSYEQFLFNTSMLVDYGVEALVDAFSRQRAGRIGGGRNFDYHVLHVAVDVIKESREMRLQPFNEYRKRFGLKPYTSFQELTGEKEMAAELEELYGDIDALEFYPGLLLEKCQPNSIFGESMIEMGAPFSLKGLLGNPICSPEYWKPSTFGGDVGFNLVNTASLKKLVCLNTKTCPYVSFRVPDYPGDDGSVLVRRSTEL
Nature of the assay: Inhibition of arachidonic acid-induced COX1 activity in mouse J774 cells assessed as decrease in PGE2 levels incubated for 15 mins prior to arachidonic acid-challenge measured after 30 mins by RIA. The assay is classed as cell-based. The method in brief:
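Cells were in DMEM with 10% FBS and adhered for 2 h at 37 °C. They were pretreated with compound (10 µM; 0.1-1 µM where inhibition exceeded 50%) for 15 min, then given 15 µM arachidonic acid for 30 min at 37 °C. Supernatant PGE2 was measured by RIA. Triplicate wells were used and the mean of three experiments reported. IC50 came from a variable-slope sigmoidal fit.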

Assay [4] has as its target T2, Prostaglandin G/H synthase 2 (Homo sapiens) (UniProt P35354).
T2 sequence (whole entry): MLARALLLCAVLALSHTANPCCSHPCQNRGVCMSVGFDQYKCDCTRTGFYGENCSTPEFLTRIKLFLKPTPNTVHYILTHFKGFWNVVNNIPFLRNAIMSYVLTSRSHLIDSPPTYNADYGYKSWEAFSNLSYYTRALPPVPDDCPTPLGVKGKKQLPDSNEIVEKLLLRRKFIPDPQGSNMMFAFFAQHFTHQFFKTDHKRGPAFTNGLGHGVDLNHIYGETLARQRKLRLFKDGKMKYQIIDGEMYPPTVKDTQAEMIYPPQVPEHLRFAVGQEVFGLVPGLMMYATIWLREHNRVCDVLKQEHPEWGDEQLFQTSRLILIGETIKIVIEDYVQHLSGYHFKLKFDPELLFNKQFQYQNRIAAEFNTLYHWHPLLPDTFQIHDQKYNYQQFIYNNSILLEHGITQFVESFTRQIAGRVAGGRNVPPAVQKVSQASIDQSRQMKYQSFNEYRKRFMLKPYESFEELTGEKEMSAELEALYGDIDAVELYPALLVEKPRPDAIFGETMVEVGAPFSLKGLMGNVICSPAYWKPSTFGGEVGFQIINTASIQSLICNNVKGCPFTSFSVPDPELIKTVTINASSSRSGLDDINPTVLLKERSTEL
Put plainly: (§1) Inhibition of COX2 in human whole blood assessed as reduction in LPS-induced PGE2 generation pre-treated prior to LPS-challenge. In outline:
(§2)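 Heparinized whole blood came from three healthy volunteers pretreated with aspirin 300 mg 48 h before sampling to suppress platelet COX-1. Compounds in DMSO were added at 0.1-300 µM final. Blood was incubated with LPS 10 µg/mL for 24 h at 37 °C. Plasma PGE2 was measured by RIA.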

The target in assay [5] is T3, Prostaglandin G/H synthase 2 (Homo sapiens, UniProt P35354).
T3 sequence (P35354 whole entry): T2 sequence (whole entry)
Described as §1. In outline: as §2

Assay [6] can be described thus: (§3) Inhibition of interleukin 1 beta-induced glycosaminoglycan release in bovine articular cartilage of metacarpophalangeal joints of feet treated 48 hrs after interleukin 1beta-challenge by DMB colorimetric assay. Type of assay: functional, Bos taurus. The method in brief: (§4)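 Bovine metacarpophalangeal cartilage slices (about 100 mg per well) were cultured in serum-free DMEM at 37 °C, 5% CO2, with medium changed on days 1 and 2. On day 3 the slices were challenged with IL-1β 30 ng/mL plus compound for 48 h. GAG release was measured by the DMB (Farndale) assay and expressed as % of IL-1β alone, n = 3. EC50 is given with 95% CI.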

Another assay is filed under the species Bos taurus. The assay is described as §3. The assay is classed as functional. The method in brief: as §4
Assay [7] relates to Rattus norvegicus. Put plainly: Antiinflammatory activity in Sprague-Dawley/Wistar osteoarthritis model rat assessed as decrease in monoiodoacetate-induced hyperalgesia at 20 mg/kg, po bid for 14 days administered from day of monoiodoacetate-challenge followed by additional compound treatment after 30 mins […] by paw pressure test (reference value: 30.4 +/- 3.1 g). The assay is classed as functional.

The subject of assay [8] is Rattus norvegicus. Put plainly: Antiinflammatory activity in Sprague-Dawley/Wistar rat assessed as decrease in carrageenan-induced paw edema at 10 mg/kg, po administered 3 hrs 30 mins after carrageenan-challenge measured after 60 mins (reference value: 2.48 +/- 0.06 mL). The assay is classed as functional.
Assay [9] deals with Rattus norvegicus. Nature of the assay: Antiinflammatory activity in Sprague-Dawley/Wistar rat assessed as decrease in carrageenan-induced paw edema at 20 mg/kg, po administered 3 hrs 30 mins after carrageenan-challenge measured after 60 mins (reference value: 2.48 +/- 0.06 mL). Type of assay: functional.
Assay [10] has as its system Rattus norvegicus. Put plainly: Antiinflammatory activity in Sprague-Dawley/Wistar rat assessed as decrease in carrageenan-induced hyperalgesia at 10 mg/kg, po administered 4 hrs after carrageenan-challenge measured after 60 mins (reference value: 33.9 +/- 3.7 g). The assay is classed as functional.

For the compound `Cc1c(CCOCCO[N+](=O)[O-])cc(-c2ccc(S(C)(=O)=O)cc2)n1-c1ccc(F)cc1`, the Activity with Rattus norvegicus [1] turned out to be 43.8 g; with Rattus norvegicus [2], 49.2 g; in the assay on Rattus norvegicus [7] it was 45.1 g; in the assay with Rattus norvegicus [8], 1.87 mL; in the assay on Rattus norvegicus [9], 1.92 mL; in the assay on Rattus norvegicus [10], 52.6 g. Also, in the assay with Mus musculus, the minimal effective dose was found to be 10 mg/kg. For the same compound, the half-inhibitory concentration (IC50) in the assay on Aorta is at least 10000 nM; in assay [3], over 10000 nM; in [5], 640 nM; in assay [6], 1500 nM. In the assay with Aorta, the pIC50 entry is “Dose-dependent effect”. In assay [4], the IC80 was 2260 nM. Besides, the inhibition entry (in assay [4]; in the assay listed under Bos taurus) was “Dose-dependent effect” throughout.
